Experimental data taken from ChEMBL document CHEMBL1165950, “Design and synthesis of new potent anticancer pyrazoles with high FLT3 kinase inhibitory selectivity” (Bioorg Med Chem, 2010).

Experiments:
Assay type in all cases: functional
SR [1] = assay: Cytotoxicity against human SR cells assessed as cell growth at 1 uM after 48 hrs by sulforhodamine B assay; settings: read-out: Activity
SR [2] = assay: Growth inhibition of human SR cells after 48 hrs by sulforhodamine B assay
Outline: (§1)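 NCI 60-cell screen, five-dose mode. Cells grown in RPMI 1640 with 5% FBS and 2 mM L-glutamine and plated at 5000-40,000 cells/well according to doubling time. After 24 h preincubation, a Tz plate was TCA-fixed. Five concentrations (10-fold or 1/2 log dilutions) were applied for 48 h at 37 °C. SRB staining read at 515 nm. IC50 taken from [(Ti-Tz)/(C-Tz)]×100 = 50.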

MCF7 [3] = assay: Growth inhibition of human MCF7 cells after 48 hrs by sulforhodamine B assay; settings: MCF7, 48 h; outline: as §1
CAKI-1 = assay: Cytotoxicity against human Caki1 cells assessed as cell growth at 1 uM after 48 hrs by sulforhodamine B assay; settings: CAKI-1, 48 h, read-out: Activity
HCT-116 = assay: Cytotoxicity against human HCT116 cells assessed as cell growth at 100 nM after 48 hrs by sulforhodamine B assay; settings: HCT-116, 48 h, read-out: Activity
SR [4] = assay: Cytotoxicity against human SR cells assessed as cell growth at 0.001 uM after 48 hrs by sulforhodamine B assay; settings: read-out: Activity
HCC 2998 [5] = assay: Growth inhibition of human HCC2998 cells after 48 hrs by sulforhodamine B assay; settings: HCC 2998, 48 h; outline: as §1
SK-MEL-28 [6] = assay: Cytotoxicity against human SK-MEL-28 cells assessed as cell growth at 1 uM after 48 hrs by sulforhodamine B assay; settings: SK-MEL-28, 48 h, read-out: Activity
MCF7 [7] = assay: Cytotoxicity against human MCF7 cells assessed as cell growth at 0.001 uM after 48 hrs by sulforhodamine B assay; settings: MCF7, 48 h, read-out: Activity
SR [8] = assay: Cytotoxicity against human SR cells assessed as cell growth at 0.01 uM after 48 hrs by sulforhodamine B assay; settings: read-out: Activity
NCI-H226 [9] = assay: Growth inhibition of human NCI-H226 cells after 48 hrs by sulforhodamine B assay; settings: NCI-H226, 48 h; outline: as §1
RXF 393 [10] = assay: Growth inhibition of human RXF393 cells after 48 hrs by sulforhodamine B assay; settings: RXF 393, 48 h; outline: as §1
SK-MEL-28 [11] = assay: Growth inhibition of human SK-MEL-28 cells after 48 hrs by sulforhodamine B assay; settings: SK-MEL-28, 48 h; outline: as §1
RXF 393 [12] = assay: Cytotoxicity against human RXF393 cells assessed as cell growth at 100 nM after 48 hrs by sulforhodamine B assay; settings: RXF 393, 48 h, read-out: Activity
NCI-H460 = assay: Cytotoxicity against human NCI-H460 cells assessed as cell growth at 1 uM after 48 hrs by sulforhodamine B assay; settings: NCI-H460, 48 h, read-out: Activity
[13] = Cytotoxicity against human […] cells assessed as cell growth at 10 uM; settings: read-out: Activity
Outline: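 NCI-60 screen: cells grown in RPMI 1640 with 5% FBS and 2 mM L-glutamine, plated at 5000–40,000 cells/well according to doubling time, and preincubated 24 h at 37 °C, 5% CO2. The single 10 µM dose (DMSO stock) was added, then incubated 48 h. Cells were TCA-fixed and stained with 0.4% SRB, read at 515 nm, and growth % calculated against time-zero and control plates.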

HCC 2998 [14] = assay: Cytotoxicity against human HCC2998 cells assessed as cell growth at 1 uM after 48 hrs by sulforhodamine B assay; settings: HCC 2998, 48 h, read-out: Activity
MCF7 [15] = assay: Cytotoxicity against human MCF7 cells assessed as cell growth at 100 nM after 48 hrs by sulforhodamine B assay; settings: MCF7, 48 h, read-out: Activity
SK-MEL-28 [16] = assay: Cytotoxicity against human SK-MEL-28 cells assessed as cell growth at 0.001 uM after 48 hrs by sulforhodamine B assay; settings: SK-MEL-28, 48 h, read-out: Activity
RXF 393 [17] = assay: Cytotoxicity against human RXF393 cells assessed as cell growth at 1 uM after 48 hrs by sulforhodamine B assay; settings: RXF 393, 48 h, read-out: Activity
DU-145 = assay: Cytotoxicity against human DU145 cells assessed as cell growth at 0.01 uM after 48 hrs by sulforhodamine B assay; settings: DU-145, 48 h, read-out: Activity
RXF 393 [18] = assay: Cytotoxicity against human RXF393 cells assessed as cell growth at 0.001 uM after 48 hrs by sulforhodamine B assay; settings: RXF 393, 48 h, read-out: Activity
SK-MEL-28 [19] = assay: Cytotoxicity against human SK-MEL-28 cells assessed as cell growth at 100 nM after 48 hrs by sulforhodamine B assay; settings: SK-MEL-28, 48 h, read-out: Activity
MDA-MB-435 = assay: Cytotoxicity against human MDA-MB-435 cells assessed as cell growth at 0.01 uM after 48 hrs by sulforhodamine B assay; settings: MDA-MB-435, 48 h, read-out: Activity
HOP-92 = assay: Cytotoxicity against human HOP92 cells assessed as cell growth at 10 uM; settings: read-out: Activity
Outline: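 Single-dose NCI-60 screen at 10 µM. Cells were grown in RPMI 1640 with 5% FBS and 2 mM L-glutamine, then treated for 48 h at 37 °C. Protein was measured by SRB staining with absorbance at 515 nm. Percentage growth was recorded, and inhibition percentage was calculated as 100 minus growth percentage.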

MCF7 [20] = assay: Cytotoxicity against human MCF7 cells assessed as cell growth at 1 uM after 48 hrs by sulforhodamine B assay; settings: MCF7, 48 h, read-out: Activity
786-0 = assay: Cytotoxicity against human 786-0 cells assessed as cell growth at 10 uM after 48 hrs by sulforhodamine B assay; settings: 786-0, 48 h, read-out: Activity
HCC 2998 [21] = assay: Cytotoxicity against human HCC2998 cells assessed as cell growth at 10 uM after 48 hrs by sulforhodamine B assay; settings: HCC 2998, 48 h, read-out: Activity
NCI-H226 [22] = assay: Cytotoxicity against human NCI-H226 cells assessed as cell growth at 100 nM after 48 hrs by sulforhodamine B assay; settings: NCI-H226, 48 h, read-out: Activity
NCI-H226 [23] = assay: Cytotoxicity against human NCI-H226 cells assessed as cell growth at 10 uM after 48 hrs by sulforhodamine B assay; settings: NCI-H226, 48 h, read-out: Activity
SR [24] = assay: Cytotoxicity against human SR cells assessed as cell growth at 100 nM after 48 hrs by sulforhodamine B assay; settings: read-out: Activity
SF-295 = assay: Cytotoxicity against human SF295 cells assessed as cell growth at 100 nM after 48 hrs by sulforhodamine B assay; settings: SF-295, 48 h, read-out: Activity
NCI-H226 [25] = assay: Cytotoxicity against human NCI-H226 cells assessed as cell growth at 0.01 uM after 48 hrs by sulforhodamine B assay; settings: NCI-H226, 48 h, read-out: Activity
ACHN = assay: Cytotoxicity against human ACHN cells assessed as cell growth at 0.01 uM after 48 hrs by sulforhodamine B assay; settings: read-out: Activity
[26] = Cytotoxicity against human […] cells assessed as cell growth at 10 uM after 48 hrs by sulforhodamine B assay; settings: read-out: Activity
[27] = read-out: LC50 (the source's name)

For COc1cc(C)cc(-c2c(-c3ccnc(-c4ccc(C(C)=O)cc4)c3)cnn2CC#N)c1, the growth at 1 µM (SR [1]) was 18%, the GI50 (SR [2]) was 2.87 µM and the LC50 (concentration killing 50% of cells) (SR [2]) was over 100 µM. For the same compound, the TGI (SR [2]) was over 100 µM, the GI50 (MCF7 [3]) was 3.25 µM and the LC50 (MCF7 [3]) was over 100 µM. For the same compound, the TGI (MCF7 [3]) was over 100 µM, the growth at 1 µM (CAKI-1) was 29% and the growth at 0.1 µM (HCT-116) was 73%. It also gave a growth at 0.001 µM (SR [4]) of 96%, a GI50 (HCC 2998 [5]) of 3.41 µM and a TGI (HCC 2998 [5]) of over 100 µM. The CC50 (HCC 2998 [5]; [27]) was over 100 µM, the growth at 1 µM (SK-MEL-28 [6]) was 44% and the growth at 0.001 µM (MCF7 [7]) was 96%. It also gave a growth at 0.01 µM (SR [8]) of 95%, a GI50 (NCI-H226 [9]) of 5.47 µM and a TGI (NCI-H226 [9]) of over 100 µM. For the same compound, the CC50 (NCI-H226 [9]; [27]) was over 100 µM, the GI50 (RXF 393 [10]) was 2.32 µM and the LC50 (concentration killing 50% of the starting cells) (RXF 393 [10]) was over 100 µM. The TGI (RXF 393 [10]) was 6.02 µM, the GI50 (SK-MEL-28 [11]) was 7.66 µM and the TGI (SK-MEL-28 [11]) was over 100 µM. It also gave a CC50 (SK-MEL-28 [11]; [27]) of over 100 µM, a growth at 0.1 µM (RXF 393 [12]) of 94% and a growth at 1 µM (NCI-H460) of -9%. For the same compound, the growth at 10 µM [13] was 67.6%, the growth at 1 µM (HCC 2998 [14]) was 2% and the growth at 0.1 µM (MCF7 [15]) was 86%. For the same compound, the growth at 0.001 µM (SK-MEL-28 [16]) was 90%, the growth at 1 µM (RXF 393 [17]) was -27% and the growth at 0.01 µM (DU-145) was 100%. The growth at 0.001 µM (RXF 393 [18]) was 86%, the growth at 0.1 µM (SK-MEL-28 [19]) was 95% and the growth at 0.01 µM (MDA-MB-435) was 91%. For the same compound, the growth at 10 µM (HOP-92) was 23.5%, the growth at 1 µM (MCF7 [20]) was 16% and the growth at 10 µM (786-0) was 20%. It also gave a growth at 10 µM (HCC 2998 [21]) of 5%, a growth at 0.1 µM (NCI-H226 [22]) of 96% and a growth at 10 µM (NCI-H226 [23]) of 35%. It also gave a growth at 0.1 µM (SR [24]) of 77%, a growth at 0.1 µM (SF-295) of 85% and a growth at 0.01 µM (NCI-H226 [25]) of 93%. The growth at 0.01 µM (ACHN) was 96% and the growth at 10 µM [26] was -1%.
